The values that follow come from ChEMBL document CHEMBL3102734, “Inhibition of LOX by flavonoids: a structure-activity relationship study” (Eur J Med Chem, 2014).

For assay [1], the target named is T1, Polyunsaturated fatty acid 5-lipoxygenase (Homo sapiens) (UniProt P09917).
T1 sequence (whole entry): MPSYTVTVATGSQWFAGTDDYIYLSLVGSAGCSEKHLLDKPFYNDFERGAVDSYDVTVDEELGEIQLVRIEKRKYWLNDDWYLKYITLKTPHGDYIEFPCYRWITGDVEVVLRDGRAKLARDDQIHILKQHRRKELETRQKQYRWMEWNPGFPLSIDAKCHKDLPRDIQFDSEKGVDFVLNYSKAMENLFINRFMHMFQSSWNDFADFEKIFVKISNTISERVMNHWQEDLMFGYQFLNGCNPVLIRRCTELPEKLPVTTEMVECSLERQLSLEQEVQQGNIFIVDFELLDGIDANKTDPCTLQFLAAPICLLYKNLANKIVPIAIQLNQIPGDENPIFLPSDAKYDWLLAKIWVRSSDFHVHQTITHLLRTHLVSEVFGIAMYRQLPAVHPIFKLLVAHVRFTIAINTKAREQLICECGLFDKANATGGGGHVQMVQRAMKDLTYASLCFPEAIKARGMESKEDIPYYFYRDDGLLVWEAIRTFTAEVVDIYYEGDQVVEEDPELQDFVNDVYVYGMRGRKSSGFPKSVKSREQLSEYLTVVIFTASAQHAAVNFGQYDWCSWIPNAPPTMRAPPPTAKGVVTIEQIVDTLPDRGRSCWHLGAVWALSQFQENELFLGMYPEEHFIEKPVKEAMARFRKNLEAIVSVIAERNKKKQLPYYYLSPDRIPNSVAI
Description: Inhibition of 5-LOX-mediated LTB4 production in human neutrophils using arachidonic acid as substrate at 40 uM preincubated for 10 mins followed by substrate addition measured after 8 mins by enzyme immunoassay relative to control. The method, boiled down:
(§1)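 Isolated human neutrophils held in HBSS on ice; viability checked by trypan blue. Cells at 3.5×10^6 cells/mL equilibrated 10 min at 37 °C. Flavonoids (0.15–40 μM) pre-incubated 10 min, then A23187 (5 μM) plus arachidonic acid (10 μg/mL) added for 8 min. Stopped with cold methanol and centrifuged 13,000 g, 1 min, 4 °C. LTB4 measured by EIA and expressed as % inhibition of control. NDGA (1 μM) positive control. At least three experiments.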

Assay [2] addresses T2, Seed linoleate 13S-lipoxygenase-1 (Glycine max, UniProt P08170).
T2 sequence (P08170 whole entry): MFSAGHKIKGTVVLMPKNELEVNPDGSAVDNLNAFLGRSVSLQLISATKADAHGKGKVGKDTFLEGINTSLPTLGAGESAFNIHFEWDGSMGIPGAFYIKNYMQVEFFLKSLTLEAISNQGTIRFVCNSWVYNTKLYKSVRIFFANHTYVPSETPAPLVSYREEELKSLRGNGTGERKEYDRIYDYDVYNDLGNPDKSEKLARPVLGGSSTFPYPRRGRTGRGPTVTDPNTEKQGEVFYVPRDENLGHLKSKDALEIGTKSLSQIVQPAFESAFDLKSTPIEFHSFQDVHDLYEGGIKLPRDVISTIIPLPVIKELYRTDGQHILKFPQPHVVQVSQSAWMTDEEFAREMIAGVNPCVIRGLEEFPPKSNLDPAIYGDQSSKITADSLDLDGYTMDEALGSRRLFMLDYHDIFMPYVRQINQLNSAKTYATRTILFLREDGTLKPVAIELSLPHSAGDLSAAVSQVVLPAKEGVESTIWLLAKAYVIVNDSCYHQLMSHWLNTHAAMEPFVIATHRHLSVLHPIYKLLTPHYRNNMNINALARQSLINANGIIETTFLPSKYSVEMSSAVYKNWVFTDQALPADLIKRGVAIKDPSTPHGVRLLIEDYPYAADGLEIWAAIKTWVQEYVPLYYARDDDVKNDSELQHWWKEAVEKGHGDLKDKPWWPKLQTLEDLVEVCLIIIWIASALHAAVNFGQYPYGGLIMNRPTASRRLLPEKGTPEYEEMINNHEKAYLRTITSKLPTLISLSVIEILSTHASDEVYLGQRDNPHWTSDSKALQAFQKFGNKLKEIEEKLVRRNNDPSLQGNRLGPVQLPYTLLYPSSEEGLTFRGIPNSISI
Put plainly: Mixed noncompetitive type inhibition of soybean LOX-1 using linoleic acid as substrate preincubated for 5 mins followed by substrate addition by Lineweaver-Burk plot analysis. A digest of the protocol:
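Soybean LOX-1 (supplied lyophilized) kinetic assay. Enzyme pre-incubated with inhibitor 5 min, then linoleic acid added. Conversion to the cis,trans-hydroperoxide followed at 234 nm at 30 °C with continuous soft shaking. Readings every 30 s for 10 min; rate taken as the 0–3 min slope. Three inhibitor concentrations tested against three substrate concentrations. Inhibition type assigned by nonlinear Michaelis–Menten fitting and Lineweaver–Burk plots. At least four experiments, each in triplicate.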

The target in assay [3] is T3, Polyunsaturated fatty acid 5-lipoxygenase (Homo sapiens, UniProt P09917).
T3 sequence (P09917 whole entry): T1 sequence (whole entry)
Put plainly: Inhibition of 5-LOX-mediated LTB4 production in human neutrophils using arachidonic acid as substrate preincubated for 10 mins followed by substrate addition measured after 8 mins by enzyme immunoassay. A digest of the protocol: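 Isolated human neutrophils held in HBSS on ice; viability checked by trypan blue. Flavonoids (0.15–40 μM) pre-incubated 10 min, then A23187 (5 μM) plus arachidonic acid (10 μg/mL) added for 8 min. Stopped with cold methanol and centrifuged 13,000 g, 1 min, 4 °C. LTB4 measured by EIA and expressed as % inhibition of control. NDGA (1 μM) positive control. At least three experiments.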

In assay [4] the target is T4, Seed linoleate 13S-lipoxygenase-1 (Glycine max) (UniProt P08170).
T4 sequence (whole entry): T2 sequence (P08170 whole entry)
Description: Binding affinity to soybean LOX-1 at 1248 uM by STD-[1H] NMR spectroscopic analysis. A digest of the protocol: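 STD-1H NMR at 37 °C, 600 MHz, cryoprobe. Lyophilized soybean LOX-1 in Tris buffer (20 mM Tris, 7 mM (NH4)2SO4, 3.5 mM MgCl2, 0.3 mM DTT in D2O, pH 9.0). Ligand added from a 16.6 mM DMSO-d6 stock. Final concentrations: LOX 4 μM, ligand 1248 μM, ratio 300:1. On-resonance saturation at 1.0 ppm; off-resonance reference at 20000 Hz.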

Assay [5] addresses T1, Polyunsaturated fatty acid 5-lipoxygenase (Homo sapiens). Put plainly: Inhibition of 5-LOX-mediated LTB4 production in human neutrophils using arachidonic acid as substrate at 0.15 to 40 uM preincubated for 10 mins followed by substrate addition measured after 8 mins by enzyme immunoassay relative to control. The method, boiled down:
as §1

Assay [6] deals with T2, Seed linoleate 13S-lipoxygenase-1. Description: Uncompetitive inhibition of soybean LOX-1 using linoleic acid as substrate preincubated for 5 mins followed by substrate addition by Lineweaver-Burk plot analysis. The method, boiled down:
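Soybean LOX-1 (supplied lyophilized) kinetic assay. Enzyme pre-incubated with inhibitor 5 min, then linoleic acid added. Readings every 30 s for 10 min; rate taken as the 0–3 min slope. Three inhibitor concentrations tested against three substrate concentrations. Inhibition type assigned by nonlinear Michaelis–Menten fitting and Lineweaver–Burk plots. At least four experiments, each in triplicate.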

Molecules are shown by their SMILES. Calls of active or inactive are those of the source. No cut-off for these calls is given here.

In general, inhibition refers to the share of the control response that was lost under treatment. In assay [1], `O=c1cc(-c2cccc(O)c2)oc2cccc(O)c12` gave an inhibition below 50%.

The compound `O=c1cc(-c2ccc(O)cc2)oc2ccccc12` registered an inhibition in assay [1] of 38.4%. Regarding `O=C1CC(c2ccc(O)c(O)c2)Oc2cc(O)cc(O)c21` (racemic), in assay [1], the inhibition was found to be 53.4%. As usually defined, the Ki is a measure of affinity in units of concentration, obtained from inhibition or displacement. In general, IC50 refers to the concentration at which inhibition is half-maximal. The low end stands for greater potency in that assay, the high end for weaker potency in that assay. In assay [2], `O=c1cc(-c2ccc(O)c(O)c2)oc2ccccc12` registered a Ki of 84.5 µM. Moreover, the IC50 in assay [3] was 1.7 µM. Moreover, in assay [4], the outcome was Active. In turn, `O=c1cc(-c2ccccc2)oc2ccccc12` registered an inhibition in assay [1] below 50%. Regarding `O=c1cc(-c2ccccc2)oc2cccc(O)c12`, in assay [5], the inhibition result is “inactive”. Regarding `COc1ccc(-c2cc(=O)c3c(O)cc(O)cc3o2)cc1O`, in assay [5], the inhibition entry was “inactive”.

The compound `O=c1cc(-c2ccc(O)c(O)c2)oc2cccc(O)c12` had an IC50 in assay [3] of 2.9 µM. Further, in assay [4], the outcome was Active. This compound had an inhibition constant (Ki) in assay [6] of 18 µM. `COc1ccc(-c2cc(=O)c3c(O)cc(O)cc3o2)cc1OC` gave an inhibition in assay [1] below 50%. On the same count and under the same terms, under `O=C1CC(c2ccc(O)cc2)Oc2cc(O)cc(O)c21` (racemic) stands below 50%. `O=c1cc(-c2cccc(O)c2)oc2cc(O)ccc12` came in with an inhibition in assay [1] of 51.4%. Consider `O=c1cc(-c2ccccc2)oc2cc(O)cc(O)c12` [CHRYSIN], for which the affinity in assay [2], expressed as Ki, was 19.4 µM. In assay [1], this compound showed an inhibition below 50%. Besides, the result in assay [4] was Active.

As to `COc1cc(-c2cc(=O)c3c(O)cc(O)cc3o2)ccc1O`, in assay [1], the inhibition is below 50%. As for `COc1ccc(-c2cc(=O)c3c(O)cc(O)cc3o2)cc1`, the inhibition result in assay [1] was “Active”. For the same compound, in assay [4], the result was Active. `O=C1c2c(O)cc(O)cc2O[C@H](c2ccc(O)c(O)c2)[C@H]1O` came in with an inhibition in assay [1] of 19.9%. Consider `O=c1cc(-c2ccc(O)cc2)oc2cc(O)ccc12`, for which, in assay [1], the inhibition was below 50%.

In assay [1], `O=c1cc(-c2cccc(O)c2)oc2ccccc12` had an inhibition below 50%. For `O=c1cc(-c2ccc(O)cc2)oc2cc(O)cc(O)c12` [APIGENIN], in assay [2], the inhibition constant Ki turned out to be 178 µM. Also, the inhibition in assay [1] is below 50%. The result in assay [4] was Active. In assay [1], `O=c1cc(-c2cccc(O)c2)oc2cc(O)cc(O)c12` came in with an inhibition of 52%. Moreover, in assay [4], the outcome was Active. Besides, in assay [6], affinity was put at a Ki of 95.4 µM. For `O=c1cc(-c2ccc(O)c(O)c2)oc2cc(O)cc(O)c12` [LUTEOLIN], in assay [3], 1.6 µM corresponded to half-maximal inhibition (IC50). Moreover, the outcome in assay [4] was Active. The compound further registered an inhibition constant Ki in assay [6] of 122 µM. The compound `O=c1cc(-c2ccc(O)c(O)c2)oc2cc(O)ccc12` registered a half-inhibitory concentration (IC50) in assay [3] of 2 µM. Moreover, the result in assay [4] was Active. Consider `O=c1cc(-c2ccccc2)oc2cc(O)ccc12`, for which the inhibition in assay [1] was 53.1%. Regarding `O=c1cc(-c2ccc(O)cc2)oc2cccc(O)c12`, in assay [2], the affinity, expressed as Ki, was 103 µM. This compound also yielded an inhibition in assay [1] of 29.8%. In addition, the outcome in assay [4] was Active.
